Experimental data as given in ChEMBL document CHEMBL4680284, “Doxorubicin and Aclarubicin: Shuffling Anthracycline Glycans for Improved Anticancer Agents” (J Med Chem, 2020).
Calls of active or inactive are those of the source. The rule behind the calls is not given here.

Legend:
HCT-116 = experiment: Cytotoxicity in human HCT-116 cells assessed as reduction in cell viability incubated for 2 hrs by Cell-titer-blue assay; assay type: functional, cell-based; details: HCT-116, 2 h
How it was run: (§1)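 The drugs were then removed and the cells grown a further 72 h before a CellTiter-Blue viability read. Survival was normalized to the untreated control and background-corrected, with mean ± SD from three experiments. Culture was at 37 °C in 5% CO2.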

K562 = experiment: Cytotoxicity in human K562 cells assessed as reduction in cell viability incubated for 2 hrs by Cell-titer-blue assay; assay type: functional, cell-based; details: K562, 2 h
How it was run: as §1, with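 “CO2. Media with 8% FCS were RPMI-1640 (DU145, HCT116, K562, PC3), IMDM (MelJuSo) and DMEM (U87).” for “CO2.”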

MEL-JUSO [1] = experiment: Cytotoxicity in human MEL-JUSO cells assessed as reduction in cell viability incubated for 2 hrs by Cell-titer-blue assay; assay type: functional, cell-based; how it was run: as §1
MEL-JUSO [2] = experiment: Induction of histone eviction in human MEL-JUSO cells assessed as release of photoactivated green fluorescent protein-labeled histone H2A at 10 uM incubated for 2 hrs by time-lapse confocal microscopy; assay type: functional, cell-based
How it was run: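 MelJuSo cells stably expressing PAGFP-H2A were kept in IMDM with 8% FCS and G-418. Nuclear regions were photoactivated and 10 μM drug was added. Time-lapse confocal imaging (63× lens, climate chamber) followed the loss of fluorescence from the activated regions. Values are mean ± SD of 10–20 cells from at least three independent experiments.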

DU-145 = experiment: Cytotoxicity in human DU-145 cells assessed as reduction in cell viability incubated for 2 hrs by Cell-titer-blue assay; assay type: functional, cell-based; details: DU-145, 2 h; how it was run: as §1
DNA [3] = experiment: Induction of DNA damage in human K562 cells assessed as induction of DNA break formation by measuring H2AX phosphorylation at 10 uM incubated for 2 hrs by constant-field gel […] method; assay type: cell-based
How it was run: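 K562 cells were exposed to 10 μM drug for 2 h and washed extensively. DNA double-strand breaks were then resolved by constant-field gel electrophoresis and the images quantified. Results are mean ± SD of three independent experiments.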

U-87 MG = experiment: Cytotoxicity in human U87 cells assessed as reduction in cell viability incubated for 2 hrs by Cell-titer-blue assay; assay type: functional, cell-based, U-87MG ATCC; how it was run: as §1
[4] = target: DNA topoisomerase 2-alpha (Homo sapiens) (UniProt P11388); experiment: Induction of relocalization of GFP-tagged Topo2a (unknown origin) expressed in human MEL-JUSO cells at 10 uM incubated for 15 mins; assay type: cell-based
DNA topoisomerase 2-alpha (Homo sapiens), sequence (P11388 whole entry): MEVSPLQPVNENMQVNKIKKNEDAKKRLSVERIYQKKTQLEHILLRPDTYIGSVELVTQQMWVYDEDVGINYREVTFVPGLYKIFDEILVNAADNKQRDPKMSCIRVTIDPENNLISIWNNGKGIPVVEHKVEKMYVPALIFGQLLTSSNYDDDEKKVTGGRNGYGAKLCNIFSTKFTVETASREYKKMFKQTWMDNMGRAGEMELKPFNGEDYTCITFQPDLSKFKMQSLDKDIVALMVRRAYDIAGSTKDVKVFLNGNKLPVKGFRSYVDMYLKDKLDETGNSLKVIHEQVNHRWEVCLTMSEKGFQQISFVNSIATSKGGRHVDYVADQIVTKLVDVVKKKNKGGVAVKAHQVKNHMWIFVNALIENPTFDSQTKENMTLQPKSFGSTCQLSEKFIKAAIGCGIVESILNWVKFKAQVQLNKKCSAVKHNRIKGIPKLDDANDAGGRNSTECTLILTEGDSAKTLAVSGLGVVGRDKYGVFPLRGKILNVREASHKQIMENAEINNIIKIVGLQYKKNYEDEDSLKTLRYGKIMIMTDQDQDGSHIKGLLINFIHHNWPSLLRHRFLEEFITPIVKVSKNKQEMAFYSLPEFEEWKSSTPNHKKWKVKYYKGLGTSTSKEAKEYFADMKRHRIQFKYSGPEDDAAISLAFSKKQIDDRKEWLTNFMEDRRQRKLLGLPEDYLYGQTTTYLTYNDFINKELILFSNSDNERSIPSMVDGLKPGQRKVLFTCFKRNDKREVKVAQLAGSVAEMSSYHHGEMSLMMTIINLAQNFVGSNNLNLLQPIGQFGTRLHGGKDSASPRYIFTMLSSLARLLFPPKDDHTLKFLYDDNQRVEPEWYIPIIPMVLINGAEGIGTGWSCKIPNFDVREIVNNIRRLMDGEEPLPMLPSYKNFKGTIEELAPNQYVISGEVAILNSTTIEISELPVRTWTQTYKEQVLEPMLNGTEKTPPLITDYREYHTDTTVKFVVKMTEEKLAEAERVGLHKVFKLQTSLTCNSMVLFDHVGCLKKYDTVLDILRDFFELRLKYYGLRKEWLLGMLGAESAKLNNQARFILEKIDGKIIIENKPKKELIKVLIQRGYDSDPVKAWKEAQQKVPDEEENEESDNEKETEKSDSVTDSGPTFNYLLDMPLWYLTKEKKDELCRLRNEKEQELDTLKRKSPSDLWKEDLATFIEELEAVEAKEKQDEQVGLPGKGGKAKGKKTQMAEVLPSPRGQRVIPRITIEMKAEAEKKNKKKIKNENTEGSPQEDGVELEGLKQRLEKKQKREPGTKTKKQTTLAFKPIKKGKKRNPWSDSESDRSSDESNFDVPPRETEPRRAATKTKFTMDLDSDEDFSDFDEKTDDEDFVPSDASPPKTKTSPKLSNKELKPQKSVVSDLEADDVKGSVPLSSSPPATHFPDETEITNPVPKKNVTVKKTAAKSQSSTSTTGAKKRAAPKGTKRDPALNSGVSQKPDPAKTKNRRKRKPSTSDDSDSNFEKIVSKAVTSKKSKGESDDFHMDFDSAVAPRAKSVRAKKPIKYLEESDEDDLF
How it was run: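 MelJuSo cells were transiently transfected with a TopoIIα-GFP construct and imaged live by confocal microscopy. Relocalization of TopoIIα was expressed as a fractional distance.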

PC-3 = experiment: Cytotoxicity in human PC-3 cells assessed as reduction in cell viability incubated for 2 hrs by Cell-titer-blue assay; assay type: functional, cell-based; details: PC-3, 2 h; how it was run: as §1
DNA [5] = experiment: Induction of DNA damage in human K562 cells assessed as induction of DNA break formation by measuring H2AX phosphorylation at 10 uM incubated for 2 hrs by Western blot analysis; assay type: cell-based
How it was run: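 K562 cells were given 10 μM drug for 2 h, then washed extensively. They were lysed in SDS sample buffer (2% SDS, 60 mM Tris–HCl pH 6.8) and run on SDS-PAGE. Blots were probed for γH2AX (1:1000), with β-actin (1:10000) as the loading control. The γH2AX signal was quantified relative to actin.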

[6] = Drug uptake in human K562 cells at 1 uM by flow cytometry relative to doxorubicin; assay type: ADME, cell-based; details: k562, 1 µM
How it was run: (§2)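 K562 cells in RPMI-1640 with 8% FCS were exposed to 1 μM drug for 2 h. They were then washed, collected and fixed with paraformaldehyde. The intrinsic anthracycline fluorescence was read by flow cytometry with a 561 nm laser and a 610/20 nm detector.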

[7] = Drug uptake in human K562 cells at 1 uM by flow cytometry relative to aclarubicin; assay type: ADME, cell-based; details: k562, 1 µM; how it was run: as §2

Activity [4] | Structure (SMILES) | IC50 (HCT-116) | IC50 (K562) | IC50 (MEL-JUSO [1]) | Activity (MEL-JUSO [2]) | IC50 (DU-145) | Activity (DNA [3]) | IC50 (U-87 MG) | Activity ([4]; filed as modulator) | IC50 (PC-3) | Activity (DNA [5]) | Drug uptake [6] | Drug uptake [7] | fold change (FC) [6]
– | COc1cccc2c1C(=O)c1c(O)c3c(c(O)c1C2=O)C[C@@](O)(C(=O)CO)C[C@@H]3O[C@H]1C[C@H](N)[C@H](O)[C@H](C)O1 [DOXORUBICIN] | 579 nM | 361 nM | 237 nM | Active | 534 nM | Active | 381 nM | Active | 1140 nM | Active | – | – | –
inactive | COc1cccc2c1C(=O)c1c(O)c3c(c(O)c1C2=O)C[C@@](O)(C(=O)CO)C[C@@H]3O[C@H]1C[C@H](N)[C@H](O[C@H]2C[C@H](O)[C@H](O)[C@H](C)O2)[C@H](C)O1 | – | – | – | inactive | – | inactive | – | – | – | inactive | Not Active | – | –
– | CC[C@@]1(O)C[C@H](O[C@H]2C[C@H](N)[C@H](O)[C@H](C)O2)c2c(cc3c(c2O)C(=O)c2c(O)cccc2C3=O)[C@H]1C(=O)OC | – | – | – | inactive | – | inactive | – | Active | – | inactive | – | Not Active | –
– | CC[C@@]1(O)C[C@H](O[C@H]2C[C@H](N(C)C)[C@H](O[C@H]3C[C@H](O)[C@H](O)[C@H](C)O3)[C@H](C)O2)c2c(cc3c(c2O)C(=O)c2c(O)cccc2C3=O)[C@H]1C(=O)OC | 261 nM | 211 nM | 423 nM | Active | 509 nM | inactive | 448 nM | Active | 383 nM | inactive | – | Active | –
– | COc1cccc2c1C(=O)c1c(O)c3c(c(O)c1C2=O)C[C@@](O)(C(=O)CO)C[C@@H]3O[C@H]1C[C@H](N(C)C)[C@H](O[C@H]2C[C@H](O)[C@H](O[C@H]3CCC(=O)[C@H](C)O3)[C@H](C)O2)[C@H](C)O1 | 8 nM | 26 nM | 7 nM | Active | 17 nM | inactive | 33 nM | Active | 34 nM | inactive | – | – | 4
– | COc1cccc2c1C(=O)c1c(O)c3c(c(O)c1C2=O)C[C@@](O)(C(=O)CO)C[C@@H]3O[C@H]1C[C@H](N(C)C)[C@H](O[C@H]2C[C@H](O)[C@H](O)[C@H](C)O2)[C@H](C)O1 | 1370 nM | 2410 nM | 1570 nM | Active | 3200 nM | inactive | 603 nM | Active | 3200 nM | inactive | Not Active | – | –
– | CC[C@@]1(O)C[C@H](O[C@H]2C[C@H](N(C)C)[C@H](O[C@H]3C[C@H](O)[C@H](O[C@H]4CCC(=O)[C@H](C)O4)[C@H](C)O3)[C@H](C)O2)c2c(cc3c(c2O)C(=O)c2c(O)cccc2C3=O)[C@H]1C(=O)OC [ACLARUBICIN] | 40 nM | 76 nM | 48 nM | Active | 129 nM | inactive | 137 nM | Active | 101 nM | inactive | – | – | –
– | COc1cccc2c1C(=O)c1c(O)c3c(c(O)c1C2=O)C[C@@](O)(C(=O)CO)C[C@@H]3O[C@H]1C[C@H](N)[C@H](O[C@H]2C[C@H](O)[C@H](O[C@H]3CCC(=O)[C@H](C)O3)[C@H](C)O2)[C@H](C)O1 | 1860 nM | 1400 nM | 1810 nM | inactive | 1360 nM | Active | 2210 nM | Active | 1540 nM | Active | Not Active | – | –
– | CC[C@@]1(O)C[C@H](O[C@H]2C[C@H](N)[C@H](O[C@H]3C[C@H](O)[C@H](O[C@H]4CCC(=O)[C@H](C)O4)[C@H](C)O3)[C@H](C)O2)c2c(cc3c(c2O)C(=O)c2c(O)cccc2C3=O)[C@H]1C(=O)OC | – | 3040 nM | – | inactive | – | inactive | – | Active | – | inactive | – | Active | –
